In ChEMBL document CHEMBL4257453, “Identification of karanjin isolated from the Indian beech tree as a potent CYP1 enzyme inhibitor with cellular efficacy via screening of a natural product repository” (Medchemcomm, 2018):

Experiments:
[1] = target: T1, CYP1B1 (Homo sapiens, UniProt Q16678); assay: Inhibition of recombinant human CYP1B1 expressed in baker's yeast-derived microsomes (Sacchrosomes) at 10 uM using 7-ethoxyresorufin substrate by EROD assay relative to control; type: ADME; conditions: probe 7-ethoxyresorufin
T1 sequence (Q16678 whole entry): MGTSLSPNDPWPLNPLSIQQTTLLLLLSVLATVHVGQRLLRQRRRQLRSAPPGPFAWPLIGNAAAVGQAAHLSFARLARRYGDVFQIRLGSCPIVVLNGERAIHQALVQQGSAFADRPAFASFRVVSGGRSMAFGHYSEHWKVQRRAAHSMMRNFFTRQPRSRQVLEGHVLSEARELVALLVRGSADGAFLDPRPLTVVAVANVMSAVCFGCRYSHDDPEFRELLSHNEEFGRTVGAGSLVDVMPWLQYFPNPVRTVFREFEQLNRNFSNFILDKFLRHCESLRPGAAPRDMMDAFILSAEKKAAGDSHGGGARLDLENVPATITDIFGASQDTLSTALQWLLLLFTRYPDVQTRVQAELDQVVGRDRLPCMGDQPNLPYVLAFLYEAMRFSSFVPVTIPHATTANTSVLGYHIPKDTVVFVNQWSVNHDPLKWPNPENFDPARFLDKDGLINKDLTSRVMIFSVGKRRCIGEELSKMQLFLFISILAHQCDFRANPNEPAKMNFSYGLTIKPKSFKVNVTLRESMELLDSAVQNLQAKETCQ
Outline: (§1)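 Yeast microsomes carrying recombinant CYP (Sacchrosomes). […] Substrates per isoform are 7-ethoxyresorufin, 3-cyano-7-ethoxycoumarin, EOMCC or dibenzylfluorescein, read as endpoint fluorescence. Background from compound-only wells without enzyme is subtracted. Independent triplicate runs; α-naphthoflavone positive control.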

[2] = target: CYP2D6 (Homo sapiens, UniProt P10635); assay: Inhibition of recombinant human CYP2D6 expressed in baker's yeast-derived microsomes (Sacchrosomes) at 10 uM using 7-ethoxy-methyloxy-3-cyanocoumarin substrate by EROD assay relative to control; type: ADME; conditions: probe 7-ethoxy-methyloxy-3-cyanocoumarin; outline: as §1
CYP2D6, sequence (P10635 whole entry): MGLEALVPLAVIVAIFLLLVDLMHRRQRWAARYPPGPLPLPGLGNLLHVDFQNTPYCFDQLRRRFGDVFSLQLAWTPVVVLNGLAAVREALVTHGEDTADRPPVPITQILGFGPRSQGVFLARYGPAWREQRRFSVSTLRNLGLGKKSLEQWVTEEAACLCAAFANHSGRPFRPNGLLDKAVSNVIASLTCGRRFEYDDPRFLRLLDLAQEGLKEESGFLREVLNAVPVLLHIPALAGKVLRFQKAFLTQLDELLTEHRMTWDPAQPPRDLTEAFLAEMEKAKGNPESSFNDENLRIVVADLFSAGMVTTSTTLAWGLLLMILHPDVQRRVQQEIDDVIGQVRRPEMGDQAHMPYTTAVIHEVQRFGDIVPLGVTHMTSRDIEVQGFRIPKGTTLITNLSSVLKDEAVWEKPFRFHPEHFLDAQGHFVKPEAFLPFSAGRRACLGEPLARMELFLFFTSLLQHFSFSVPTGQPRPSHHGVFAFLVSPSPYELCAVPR

[3] = target: CYP3A4 (Homo sapiens, UniProt P08684); assay: Inhibition of recombinant human CYP3A4 expressed in baker's yeast-derived microsomes (Sacchrosomes) at 10 uM using dibenzylfluorescein substrate by EROD assay relative to control; type: ADME; conditions: probe dibenzylfluorescein; outline: as §1
CYP3A4, sequence (P08684 whole entry): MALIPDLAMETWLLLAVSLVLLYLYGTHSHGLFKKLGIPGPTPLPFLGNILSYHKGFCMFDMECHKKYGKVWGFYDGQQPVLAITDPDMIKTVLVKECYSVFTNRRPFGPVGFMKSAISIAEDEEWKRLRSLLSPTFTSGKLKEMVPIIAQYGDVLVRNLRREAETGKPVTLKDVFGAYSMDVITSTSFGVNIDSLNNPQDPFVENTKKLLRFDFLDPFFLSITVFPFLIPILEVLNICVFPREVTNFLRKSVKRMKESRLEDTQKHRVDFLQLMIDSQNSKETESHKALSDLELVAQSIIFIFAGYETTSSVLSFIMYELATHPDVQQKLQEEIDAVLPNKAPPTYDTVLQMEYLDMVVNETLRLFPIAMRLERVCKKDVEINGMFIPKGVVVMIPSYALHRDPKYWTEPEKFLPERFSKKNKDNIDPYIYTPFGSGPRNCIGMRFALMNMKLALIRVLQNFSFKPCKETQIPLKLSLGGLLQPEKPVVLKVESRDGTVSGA

[4] = target: CYP2C9 (Homo sapiens, UniProt P11712); assay: Inhibition of recombinant human CYP2C9 expressed in baker's yeast-derived microsomes (Sacchrosomes) at 10 uM using 3-cyano-7-ethoxycoumarin substrate by EROD assay relative to control; type: ADME; conditions: probe 3-cyano-7-ethoxycoumarin; outline: as §1
CYP2C9, sequence (P11712 whole entry): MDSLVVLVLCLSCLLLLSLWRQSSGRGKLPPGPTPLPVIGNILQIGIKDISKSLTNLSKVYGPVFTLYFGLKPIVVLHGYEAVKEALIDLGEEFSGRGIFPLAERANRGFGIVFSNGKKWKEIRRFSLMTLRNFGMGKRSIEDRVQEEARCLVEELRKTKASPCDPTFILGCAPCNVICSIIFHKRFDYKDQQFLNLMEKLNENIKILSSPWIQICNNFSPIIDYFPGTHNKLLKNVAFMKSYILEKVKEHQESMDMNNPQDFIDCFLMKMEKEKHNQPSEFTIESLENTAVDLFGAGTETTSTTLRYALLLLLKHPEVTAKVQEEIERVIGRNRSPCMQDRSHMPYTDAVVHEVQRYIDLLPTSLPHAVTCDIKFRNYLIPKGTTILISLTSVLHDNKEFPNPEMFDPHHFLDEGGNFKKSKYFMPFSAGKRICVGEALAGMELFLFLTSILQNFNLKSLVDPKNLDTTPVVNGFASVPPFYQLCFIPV

[5] = target: CYP2C19 (Homo sapiens, UniProt P33261); assay: Inhibition of recombinant human CYP2C19 expressed in baker's yeast-derived microsomes (Sacchrosomes) at 10 uM using 3-cyano-7-ethoxycoumarin substrate by EROD assay relative to control; type: ADME; conditions: probe 3-cyano-7-ethoxycoumarin; outline: as §1
CYP2C19, sequence (P33261 whole entry): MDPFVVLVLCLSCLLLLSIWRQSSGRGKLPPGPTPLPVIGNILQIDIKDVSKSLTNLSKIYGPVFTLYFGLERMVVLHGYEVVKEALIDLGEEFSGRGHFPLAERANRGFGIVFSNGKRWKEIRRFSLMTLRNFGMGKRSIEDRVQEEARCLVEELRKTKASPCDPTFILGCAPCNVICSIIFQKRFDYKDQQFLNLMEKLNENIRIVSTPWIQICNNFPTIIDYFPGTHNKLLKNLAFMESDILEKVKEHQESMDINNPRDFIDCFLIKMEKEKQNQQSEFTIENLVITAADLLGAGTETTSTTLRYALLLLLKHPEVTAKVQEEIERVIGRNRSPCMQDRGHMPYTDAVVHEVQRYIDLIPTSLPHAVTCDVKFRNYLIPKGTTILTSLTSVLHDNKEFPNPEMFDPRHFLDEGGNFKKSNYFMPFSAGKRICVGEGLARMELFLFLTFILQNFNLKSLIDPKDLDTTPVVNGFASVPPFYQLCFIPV

[6] = target: T2, CYP1A1 (Homo sapiens, UniProt P04798); assay: Inhibition of recombinant human CYP1A1 expressed in baker's yeast-derived microsomes (Sacchrosomes) at 10 uM using 7-ethoxyresorufin substrate by EROD assay relative to control; conditions: probe 7-ethoxyresorufin
T2 sequence (P04798 whole entry): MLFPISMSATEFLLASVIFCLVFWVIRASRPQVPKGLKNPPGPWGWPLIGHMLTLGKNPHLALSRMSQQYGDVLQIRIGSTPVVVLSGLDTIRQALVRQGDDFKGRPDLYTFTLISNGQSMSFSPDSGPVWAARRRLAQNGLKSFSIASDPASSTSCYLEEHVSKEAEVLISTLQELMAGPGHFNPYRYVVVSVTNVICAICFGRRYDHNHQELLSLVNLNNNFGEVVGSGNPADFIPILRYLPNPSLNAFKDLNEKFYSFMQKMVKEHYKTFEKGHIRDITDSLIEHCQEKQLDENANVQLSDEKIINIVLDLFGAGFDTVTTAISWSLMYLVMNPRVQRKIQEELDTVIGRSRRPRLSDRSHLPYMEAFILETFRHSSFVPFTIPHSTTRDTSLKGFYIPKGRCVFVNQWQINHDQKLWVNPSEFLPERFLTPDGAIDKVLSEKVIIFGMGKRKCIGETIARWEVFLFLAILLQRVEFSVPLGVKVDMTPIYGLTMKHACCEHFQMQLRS
Outline: (§2)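 Yeast microsomes carrying recombinant CYP (Sacchrosomes). Substrates per isoform are 7-ethoxyresorufin, 3-cyano-7-ethoxycoumarin, EOMCC or dibenzylfluorescein, read as endpoint fluorescence. Background from compound-only wells without enzyme is subtracted. Independent triplicate runs; α-naphthoflavone positive control.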

[7] = target: T3, CYP1A2 (Homo sapiens, UniProt P05177); assay: Inhibition of recombinant human CYP1A2 expressed in baker's yeast-derived microsomes (Sacchrosomes) at 10 uM using 3-cyano-7-ethoxycoumarin substrate by EROD assay relative to control; type: ADME; conditions: probe 3-cyano-7-ethoxycoumarin; outline: as §2
T3 sequence (P05177 whole entry): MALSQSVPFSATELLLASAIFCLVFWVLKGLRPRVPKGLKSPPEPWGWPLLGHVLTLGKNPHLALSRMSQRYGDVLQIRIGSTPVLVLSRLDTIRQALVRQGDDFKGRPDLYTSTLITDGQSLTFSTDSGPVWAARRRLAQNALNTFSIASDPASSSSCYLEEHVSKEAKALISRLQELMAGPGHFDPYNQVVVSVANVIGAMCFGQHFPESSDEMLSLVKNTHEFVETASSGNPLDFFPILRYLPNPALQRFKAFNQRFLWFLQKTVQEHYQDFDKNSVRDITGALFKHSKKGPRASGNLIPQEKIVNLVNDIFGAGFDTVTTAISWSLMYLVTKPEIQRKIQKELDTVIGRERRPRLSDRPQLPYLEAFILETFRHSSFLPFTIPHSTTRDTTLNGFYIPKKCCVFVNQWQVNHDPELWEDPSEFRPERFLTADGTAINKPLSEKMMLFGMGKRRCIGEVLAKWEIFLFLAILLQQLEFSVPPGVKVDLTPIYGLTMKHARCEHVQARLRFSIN

[8] = target: T2, CYP1A1; assay: Inhibition of human recombinant CYP1A1 expressed in HEK293 cells at 10 uM using 7-ethoxyresorufin substrate preincubated for 30 mins followed by substrate addition and measured after 60 mins by fluorescence assay relative to control; type: cell-based; conditions: HEK293 cells expressing human recombinant CYP1A1, probe 7-ethoxyresorufin
Outline: (§3)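 HEK293 cells adapted to suspension and transiently transfected with pcDNA3.1 plasmids carrying the individual CYP; 100×10^3 cells per well in triplicate. […] Fluorogenic substrate is then added at 5 μM and fluorescence read for 60 min.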

[9] = target: T4, Cytochrome P450 1A1 (Homo sapiens, UniProt P04798); assay: Inhibition of human recombinant CYP1A1 expressed in HEK293 cells using 7-ethoxyresorufin substrate preincubated for 30 mins followed by substrate addition and measured after 60 mins by fluorescence assay relative to control; type: cell-based; outline: as §3
T4 sequence (P04798 whole entry): T2 sequence (P04798 whole entry)

[10] = target: T5, Cytochrome P450 1A2 (Homo sapiens, UniProt P05177); assay: Inhibition of human recombinant CYP1A2 expressed in HEK293 cells using 3-cyano-7-ethoxycoumarin substrate preincubated for 30 mins followed by substrate addition and measured after 60 mins by fluorescence assay relative to control; type: ADME, cell-based; outline: as §3
T5 sequence (P05177 whole entry): T3 sequence (P05177 whole entry)

[11] = target: T6, Cytochrome P450 1B1 (Homo sapiens, UniProt Q16678); assay: Inhibition of human recombinant CYP1B1 expressed in HEK293 cells using 7-ethoxyresorufin substrate substrate preincubated for 30 mins followed by substrate addition and measured after 60 mins by fluorescence assay relative to control; type: ADME, cell-based; outline: as §3
T6 sequence (Q16678 whole entry): T1 sequence (Q16678 whole entry)

[12] = target: Cytochrome P450 2D6 (Homo sapiens, UniProt P10635); assay: Inhibition of human recombinant CYP2D6 expressed in HEK293 cells using 7-ethoxy-methyloxy-3-cyanocoumarin substrate substrate preincubated for 30 mins followed by substrate addition and measured after 60 mins by fluorescence assay relative to control; type: ADME, cell-based; outline: as §3
Cytochrome P450 2D6, sequence (P10635 whole entry): as the sequence (P10635 whole entry) above

[13] = target: Cytochrome P450 2C9 (Homo sapiens, UniProt P11712); assay: Inhibition of human recombinant CYP2C9 expressed in HEK293 cells using 3-cyano-7-ethoxycoumarin substrate substrate preincubated for 30 mins followed by substrate addition and measured after 60 mins by fluorescence assay relative to control; type: ADME, cell-based; outline: as §3
Cytochrome P450 2C9, sequence (P11712 whole entry): as the sequence (P11712 whole entry) above

[14] = target: Cytochrome P450 2C19 (Homo sapiens, UniProt P33261); assay: Inhibition of human recombinant CYP2C19 expressed in HEK293 cells using 3-cyano-7-ethoxycoumarin substrate substrate preincubated for 30 mins followed by substrate addition and measured after 60 mins by fluorescence assay relative to control; type: ADME, cell-based; outline: as §3
Cytochrome P450 2C19, sequence (P33261 whole entry): as the sequence (P33261 whole entry) above

[15] = target: Cytochrome P450 3A4 (Homo sapiens, UniProt P08684); assay: Inhibition of human recombinant CYP3A4 expressed in HEK293 cells using dibenzylfluorescein substrate substrate preincubated for 30 mins followed by substrate addition and measured after 60 mins by fluorescence assay relative to control; type: ADME, cell-based
Cytochrome P450 3A4, sequence (P08684 whole entry): as the sequence (P08684 whole entry) above
Outline: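 HEK293 cells adapted to suspension and transiently transfected with pcDNA3.1 plasmids carrying the individual CYP; 100×10^3 cells per well in triplicate. Fluorogenic substrate is then added at 5 μM and fluorescence read for 60 min.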

inhibition at 10 µM [1] [%]	inhibition at 10 µM [2] [%]	inhibition at 10 µM [3] [%]	inhibition at 10 µM [4] [%]	inhibition at 10 µM [5] [%]	inhibition at 10 µM [6] [%]	SMILES	inhibition at 10 µM [7] [%]	inhibition at 1 h, 10 µM [8] [%]	IC50 [9] [µM]	Ki [9] [µM]	IC50 [10] [µM]	Ki [10] [µM]	IC50 [11] [µM]	IC50 [12] [µM]	IC50 [13] [µM]	IC50 [14] [µM]	IC50 [15] [µM]
96	5	6	10	9		O=c1cc(-c2ccccc2)oc2c1ccc1ccccc12 [ALPHA-NAPHTHOFLAVONE]											
					56	CC1(C)O[C@H]1COc1c2ccoc2cc2oc(=O)ccc12 [OXYPEUCEDANIN]											
98	20	12	3	5	87 to 97	COc1c2ccoc2c(OCC=C(C)C)c2oc(=O)ccc12 [PHELLOPTERIN]	96	90	0.58	0.62	0.42	0.38	0.22	> 10	> 10	> 10	> 10
					34	COc1ccc2ccc(=O)oc2c1CC=C(C)C [OSTHOLE]											
12	14	9	0	3	85 to 87	COc1c(C(=O)CC(=O)c2ccccc2)ccc2occc12	8	85	2.23	1.96	3.16	3.86	6.04	> 10	> 10	> 10	> 10
					42	O=C(/C=C/C=C/c1ccc2c(c1)OCO2)N1CCCCC1 [PIPERINE]											
					52	Cc1c(O)c2c(c(C(=O)/C=C/c3ccccc3)c1O)OC(C)(C)C=C2											

SMILES	inhibition at 10 µM [1] [%]	inhibition at 10 µM [2] [%]	inhibition at 10 µM [3] [%]	inhibition at 10 µM [4] [%]	inhibition at 10 µM [5] [%]	inhibition at 10 µM [6] [%]	inhibition at 10 µM [7] [%]	inhibition at 1 h, 10 µM [8] [%]	IC50 [9] [µM]	Ki [9] [µM]	IC50 [10] [µM]	Ki [10] [µM]	IC50 [11] [µM]	IC50 [12] [µM]	IC50 [13] [µM]	IC50 [14] [µM]	IC50 [15] [µM]
O=c1cc(-c2ccc(O)cc2)oc2c([C@@H]3O[C@H](CO)[C@@H](O)[C@H](O)[C@H]3O)c(O)cc(O)c12 [VITEXIN]						42											
COc1ccc2c(c1OC)C(OC)N(C)c1c-2ccc2cc3c(cc12)OCO3 (configuration not stated)	10	11	6	4	3	90	7	80	3.03	3.25	8.93	9.16	7.7	> 10	> 10	> 10	> 10
CC1=CC(=O)c2c(O)cccc2C1=O [PLUMBAGIN]	40	10	15	11	12		55	86	2.77	2.56	2.46	2.36	6.15	> 10	> 10	> 10	> 10
